Like-named read-outs stand apart in the source and are kept apart here.
Tests used:
[1] = test system: RVFV (rRVFVΔNSs::Katushka); assay: microbe, parasite or virus in culture; format: cell-based, Rift Valley fever virus
in vitro [2] = conditions: human
ZIKV FB-GWUH-2016 strain [3] = assay: Viability and death of ZIKV-infected RPE cells; format: cell-based, Zika virus; conditions: for SI (minimal selectivity index, CC50/EC50): ZIKV, RPE cells; for EC50: Zika virus, RPE
ZIKV FB-GWUH-2016 strain [4] = assay: ZIKV titer from compound-treated RPE cells, plaque assay on Vero-E6 cells; format: cell-based, Zika virus; conditions: for antiviral activity in repeat experiments: repeated CTG, CTxG and virus titration; for EC50: Zika virus, read-out: EC50 other
In short: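 Medium for ZIKV infection: DMEM-F12 with 2% FBS, 2 mM L-glutamine, 0.25% sodium bicarbonate and 50 U/ml PenStrep, applied after 24 h growth of ~4 × 10^4 RPE cells/well. Test compound added in seven three-fold dilutions from 30 μM; infection at MOI 1. Media harvested at cytopathic effect (typically 24–72 hpi), serially diluted in PBS, plaque-titrated on Vero-E6 (PFU/ml). EC50 from variable-slope non-linear regression or Hill fit.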

in vitro [5] = conditions: human; remark: listed apart in the source
CHIKV-2SG-NanoLuc [6] = assay: microbe, parasite or virus in culture; format: cell-based, Chikungunya virus; conditions: for EC50: Chikungunya virus, RPE
CHIKV-2SG-NanoLuc [7] = assay: microbe, parasite or virus in culture; format: cell-based, Chikungunya virus
EV1 [8] = assay: microbe, parasite or virus in culture; format: cell-based, Echovirus 1
EV1 [9] = assay: microbe, parasite or virus in culture; format: cell-based, Echovirus 1; conditions: for EC50: read-out: EC50 other
HIV-1 = HIV-1 infection of TZM-bl cells, firefly luciferase under HIV-1 LTR promoter; format: cell-based, Human immunodeficiency virus 1
in vitro [10] = conditions: human; remark: listed apart in the source
[11] = test system: FLUAV (influenza A/WSN/33(H1N1) virus); assay: microbe, parasite or virus in culture; format: cell-based; conditions: for EC50: Influenza A virus, H1N1|WSN, RPE
[12] = test system: FLUAV (influenza A/WSN/33(H1N1) virus); assay: microbe, parasite or virus in culture; format: cell-based
HSV-1 [13] = assay: Viability and death of HSV-1-infected RPE cells; format: cell-based, Herpes simplex virus 1
HSV-1 [14] = assay: HSV-1 titer from compound-treated RPE cells, plaque assay on Vero-E6 cells; format: cell-based, Herpes simplex virus 1; conditions: HSV-1, RPE cells; repeated CTG, CTxG and virus titration
In short: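 RPE cells (~4 × 10^4/well) grown 24 h, then switched to DMEM-F12 with 0.2% BSA, 2 mM L-glutamine, 0.35% NaHCO3 and 1 μg/mL TPCK-trypsin. Three-fold dilutions of test compound (seven concentrations from 30 μM); HSV-1 infection at MOI 1. Supernatants collected at cytopathic effect (typically 24–72 hpi), serially diluted in PBS, plaqued on Vero-E6 under overlay, fixed; titers as PFU/ml.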

[15] = Enterovirus B, RPE, read-out: EC50 CTxG

Nc1ncn([C@@H]2O[C@H](CO)[C@@H](O)[C@H]2O)c(=O)n1 [Azacitidine]
SI (minimal selectivity index, CC50/EC50) [1]: >9
screen hit against RVFV [1]: identified
EC50 ([1]; Rift Valley fever virus, A549, read-out: EC50 other): 11.4 µM
CC50 (in vitro [2]): > 100 µM

Nc1ncnc2c([C@@H]3N[C@H](CO)[C@@H](O)[C@H]3O)c[nH]c12 [BCX4430]
SI (minimal selectivity index, CC50/EC50) (ZIKV FB-GWUH-2016 strain [3]): >2
EC50 (ZIKV FB-GWUH-2016 strain [3]; read-out: EC50 CTG): 18500 nM
EC50 (ZIKV FB-GWUH-2016 strain [3]; read-out: EC50 CTxG): 2960 nM
antiviral activity in repeat experiments (ZIKV FB-GWUH-2016 strain [4]; ZIKV, RPE cells): confirmed antiviral activity
EC50 (ZIKV FB-GWUH-2016 strain [4]): 13.1 µM
CC50 (in vitro [5]; CC50 CTG): > 30 µM
CC50 (in vitro [5]; CC50 CTxG): > 30 µM

CCN(CC)CCCC(C)Nc1ccnc2cc(Cl)ccc12 (centres unmarked) [Chloroquine]
SI (minimal selectivity index, CC50/EC50) (ZIKV FB-GWUH-2016 strain [3]): >4
EC50 (ZIKV FB-GWUH-2016 strain [3]; read-out: EC50 CTG): 7250 nM
antiviral activity in repeat experiments (ZIKV FB-GWUH-2016 strain [4]; ZIKV, RPE cells): confirmed antiviral activity
SI (minimal selectivity index, CC50/EC50) (CHIKV-2SG-NanoLuc [6]; CHIKV, RPE cells): >2
EC50 (CHIKV-2SG-NanoLuc [6]; read-out: EC50 CTG): 12.8 µM
EC50 (CHIKV-2SG-NanoLuc [6]; read-out: EC50 CTxG): 9.15 µM
antiviral activity in repeat experiments (CHIKV-2SG-NanoLuc [7]): confirmed antiviral activity
EC50 (CHIKV-2SG-NanoLuc [7]; Chikungunya virus, RPE, read-out: EC50 other): 16.8 µM
CC50 (in vitro [5]; CC50 CTG): > 30 µM
CC50 (in vitro [5]; CC50 CTxG): > 30 µM

CN[C@H]1C(=O)N[C@@H]2Cc3ccc(cc3)Oc3cc4cc(c3O[C@@H]3O[C@H](C(=O)O)[C@@H](O)[C@H](O)[C@H]3NC(=O)CCCCCCCCC(C)C)Oc3ccc(cc3Cl)[C@@H](O)[C@@H]3NC(=O)[C@H](NC(=O)[C@@H]4NC(=O)[C@@H](NC2=O)c2cc(cc(O)c2Cl)Oc2cc1ccc2O)c1ccc(O)c(c1)-c1c(O[C@H]2O[C@H](CO)[C@@H](O)[C@H](O)[C@@H]2O)cc(O)cc1[C@@H](C(=O)NCCCN(C)C)NC3=O [Dalbavancin]
EC50 (EV1 [8]; read-out: EC50 CTG): 3230 nM
EC50 (EV1 [8]; read-out: EC50 CTxG): 18700 nM
antiviral activity in repeat experiments (EV1 [9]): confirmed antiviral activity
production of infectious virus particles (EV1 [9]): lowered production of infectious virus particles
EC50 (EV1 [9]): 9.72 µM
CC50 (RPE cells): > 30 µM
cytotoxicity (RPE cells): without detectable cytotoxicity

CCCCOc1cc(C(=O)NCCN(CC)CC)c2ccccc2n1 [Dibucaine]
SI (minimal selectivity index, CC50/EC50) (EV1 [8]): >15
EC50 (EV1 [8]; [15]): 2050 nM
antiviral activity in repeat experiments (EV1 [9]): confirmed antiviral activity
EC50 (EV1 [9]; Enterovirus B): 0.96 µM
CC50 (in vitro [5]; CC50 CTG): > 30 µM
CC50 (in vitro [5]; CC50 CTxG): > 30 µM

O=C1[C@H](CC[C@H](O)c2ccc(F)cc2)[C@@H](c2ccc(O)cc2)N1c1ccc(F)cc1 [Ezetimibe]
SI (minimal selectivity index, CC50/EC50) (ZIKV FB-GWUH-2016 strain [3]): >333
EC50 (ZIKV FB-GWUH-2016 strain [3]; read-out: EC50 CTxG): 90 nM
production of infectious virus particles (ZIKV FB-GWUH-2016 strain [4]; ZIKV, RPE cells): lowered production of infectious virus particles
antiviral activity in repeat experiments (ZIKV FB-GWUH-2016 strain [4]; ZIKV, RPE cells): confirmed antiviral activity
SI (minimal selectivity index, CC50/EC50) (HIV-1; HIV-1, TZM-bl cells): >2
primary screen hit against HIV-1 (HIV-1; HIV-1, TZM-bl cells): anti-HIV-1 agents
validation of anti-HIV-1 hit (HIV-1; HIV-1, TZM-bl cells, validation experiment): confirmed
EC50 (HIV-1; Human immunodeficiency virus 1, TZM-bl, read-out: EC50 other): 13.2 µM
screen hit against RVFV [1]: identified
cytotoxicity (RPE cells): without detectable cytotoxicity
CC50 (in vitro [5]; CC50 CTG): > 30 µM
CC50 (in vitro [5]; CC50 CTxG): > 30 µM
CC50 (in vitro [10]): > 30 µM

CNCCC(Oc1ccc(C(F)(F)F)cc1)c1ccccc1 (centres unmarked) [Fluoxatine]
CC50 (in vitro [5]; CC50 CTG): 4.02 µM
CC50 (in vitro [5]; CC50 CTxG): 7.33 µM

Nc1ccn([C@@H]2O[C@H](CO)[C@@H](O)C2(F)F)c(=O)n1 [Gemcitabine]
SI (minimal selectivity index, CC50/EC50) [11]: >29
EC50 ([11]; read-out: EC50 CTG): 250 nM
EC50 ([11]; read-out: EC50 CTxG): 1020 nM
antiviral activity in repeat experiments [12]: confirmed antiviral activity
EC50 ([12]; Influenza A virus, H1N1|WSN, read-out: EC50 other): 890 nM
SI (minimal selectivity index, CC50/EC50) (EV1 [8]): >4
EC50 (EV1 [8]; [15]): 80 nM
antiviral activity in repeat experiments (EV1 [9]): confirmed antiviral activity
EC50 (EV1 [9]; Enterovirus B): 6.96 µM
SI (minimal selectivity index, CC50/EC50) (ZIKV FB-GWUH-2016 strain [3]): 23
EC50 (ZIKV FB-GWUH-2016 strain [3]; read-out: EC50 CTG): 920 nM
EC50 (ZIKV FB-GWUH-2016 strain [3]; read-out: EC50 CTxG): 70 nM
antiviral activity in repeat experiments (ZIKV FB-GWUH-2016 strain [4]; ZIKV, RPE cells): confirmed antiviral activity
SI (minimal selectivity index, CC50/EC50) (HSV-1 [13]; HSV-1, RPE cells): >500
EC50 (HSV-1 [13]; Human alphaherpesvirus 1, RPE, read-out: EC50 CTG): 50 nM
antiviral activity in repeat experiments (HSV-1 [14]): confirmed antiviral activity
CC50 (RPE cells; human): 21.8 µM
CC50 (in vitro [5]; CC50 CTG): > 30 µM
CC50 (in vitro [5]; CC50 CTxG): > 30 µM

CCN(CCO)CCCC(C)Nc1ccnc2cc(Cl)ccc12 (centres unmarked) [Hydroxychloroquine]
SI (minimal selectivity index, CC50/EC50) (ZIKV FB-GWUH-2016 strain [3]): >1
EC50 (ZIKV FB-GWUH-2016 strain [3]; read-out: EC50 CTG): 23000 nM
EC50 (ZIKV FB-GWUH-2016 strain [3]; read-out: EC50 CTxG): 60 nM
antiviral activity in repeat experiments (ZIKV FB-GWUH-2016 strain [4]; ZIKV, RPE cells): confirmed antiviral activity
CC50 (in vitro [5]; CC50 CTG): > 30 µM
CC50 (in vitro [5]; CC50 CTxG): > 30 µM

Cc1cccc(C)c1OCC(=O)N[C@@H](Cc1ccccc1)[C@@H](O)C[C@H](Cc1ccccc1)NC(=O)[C@H](C(C)C)N1CCCNC1=O [Lopinavir]
SI (minimal selectivity index, CC50/EC50) (ZIKV FB-GWUH-2016 strain [3]): >1
EC50 (ZIKV FB-GWUH-2016 strain [3]; read-out: EC50 CTG): 12000 nM
antiviral activity in repeat experiments (ZIKV FB-GWUH-2016 strain [4]; ZIKV, RPE cells): confirmed antiviral activity
EC50 (ZIKV FB-GWUH-2016 strain [4]): 24.1 µM
CC50 (in vitro [5]; CC50 CTG): > 30 µM
CC50 (in vitro [5]; CC50 CTxG): > 30 µM
